# Laboratory results: ChEMBL document CHEMBL1134527, “Discovery of novel mesangial cell proliferation inhibitors using a three-dimensional database searching method” (2001)
# Assays:
# Format in all cases: functional
# [1] = Compound was tested for the in vitro MC proliferation Inhibitory activity at a dose of 0.1 uM against normal human mesangial cells
# How it was run: (§1)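 Normal human glomerular mesangial cells grown in MCDB131 with 5% FBS, amphotericin B and gentamycin. Plated at 2 × 10⁴ cells/well for 3 days, then serum-free 4 days. Exposed to compound in DMEM + 2% FBS for 18 h with 1 μCi/mL [³H]thymidine. TCA-insoluble counts read; four wells per concentration. Inhibition % = (control − sample)/(control − DMEM blank).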
# [2] = Compound was tested for the in vitro MC proliferation Inhibitory activity at a dose of 1 uM against normal human mesangial cells; how it was run: as §1
# [3] = Compound was tested for the in vitro MC proliferation Inhibitory activity at a dose of 10 uM against normal human mesangial cells
# How it was run: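 Normal human glomerular mesangial cells kept in MCDB131 with amphotericin B, gentamycin and 5% FBS. Seeded 2 × 10⁴ cells/well, grown 3 days, serum-starved 4 days. Then given compound in DMEM + 2% FBS for 18 h with 1 μCi/mL [³H]thymidine. TCA-insoluble counts read by scintillation, four wells per concentration. Inhibition % = (control − sample)/(control − blank), where blank is DMEM alone.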
# [4] = system: RPTEC; assay: Compound was evaluated for the renal proximal tubular epithelial cell ( RPTEC) proliferation assay using RPTEC''s at a dose of 1 uM; settings: Homo sapiens
# How it was run: (§2)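 Human renal proximal tubular epithelial cells handled as in the mesangial assay: plated 2 × 10⁴ cells/well for 3 days, serum-starved 4 days. Then 18 h in DMEM + 2% FBS with compound and 1 μCi/mL [³H]thymidine. TCA-precipitable counts measured; four wells per concentration. % inhibition = (control − sample)/(control − blank).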
# [5] = system: RPTEC; assay: Compound was evaluated for the renal proximal tubular epithelial cell (RPTEC) proliferation assay using RPTEC''s at a dose of 0.1 uM; settings: Homo sapiens; how it was run: as §2
# [6] = system: RPTEC; assay: Compound was evaluated for the renal proximal tubular epithelial cell (RPTEC) proliferation assay using RPTEC's at a dose of 10 uM; settings: Homo sapiens
# How it was run: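 Human renal proximal tubular epithelial cells, run by the same [³H]thymidine method as the mesangial assay. Compound added in DMEM + 2% FBS for 18 h after serum-free pre-incubation. DNA synthesis taken as TCA-insoluble counts, four wells per concentration. Inhibition % = (control − sample)/(control − blank), where blank is DMEM alone.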
SMILES,inhibition at 0.1 µM [1] [%],inhibition at 1 µM [2] [%],inhibition at 10 µM [3] [%],inhibition at 1 µM [4] [%],inhibition at 0.1 µM [5] [%],inhibition at 10 µM [6] [%]
Cc1c(Cc2c(Cl)cccc2Cl)c(=O)oc2cc(OCC(=O)OCC(=O)c3ccccc3)ccc12,49,60,66,24,35,31
CCOP(=O)(Cc1ccc(C(=O)Nc2nc3c(OC)cc(OC)cc3s2)cc1)OCC,59,59,108,39,33,103
CCOC(=O)c1cc(NC(=O)NC(=O)c2c(Cl)cccc2Cl)ccc1Oc1cncc(Cl)c1,90,105,112,32,-1,96
CO/C(O)=C(/C=N/c1ccc(Oc2ccccc2OC(C)C)nc1)NC(=O)c1ccccc1,68,73,82,12,2,8
Cc1c(Cc2c(Cl)cccc2Cl)c(=O)oc2cc(OCC(=O)OCC(=O)c3ccc(Cl)cc3)ccc12,72,74,80,6,16,21
CCOP(=O)(Cc1ccc(C(=O)Nc2cc(-c3ccc(Cl)cc3)no2)cc1)OCC,69,91,94,88,30,99
CCOP(=O)(Cc1ccc(C(=O)Nc2ccccn2)cc1)OCC,62,65,68,32,23,60
CCOP(=O)(Cc1ccc(C(=O)Nc2nc(-c3ccccc3)ns2)cc1)OCC,62,85,108,61,33,96
CCOP(=O)(Cc1ccc(C(=O)Nc2ccc(Br)cc2C#N)cc1)OCC [IBROLIPIM],–,–,56,–,–,77
